Results of several laboratories.
Lines come from different studies, so protocols differ.
Target: Serine/threonine-protein kinase ULK2 (ULK2, Homo sapiens, UniProt Q8IYT8)
Sequence (Q8IYT8 1-1036, as in one of the studies): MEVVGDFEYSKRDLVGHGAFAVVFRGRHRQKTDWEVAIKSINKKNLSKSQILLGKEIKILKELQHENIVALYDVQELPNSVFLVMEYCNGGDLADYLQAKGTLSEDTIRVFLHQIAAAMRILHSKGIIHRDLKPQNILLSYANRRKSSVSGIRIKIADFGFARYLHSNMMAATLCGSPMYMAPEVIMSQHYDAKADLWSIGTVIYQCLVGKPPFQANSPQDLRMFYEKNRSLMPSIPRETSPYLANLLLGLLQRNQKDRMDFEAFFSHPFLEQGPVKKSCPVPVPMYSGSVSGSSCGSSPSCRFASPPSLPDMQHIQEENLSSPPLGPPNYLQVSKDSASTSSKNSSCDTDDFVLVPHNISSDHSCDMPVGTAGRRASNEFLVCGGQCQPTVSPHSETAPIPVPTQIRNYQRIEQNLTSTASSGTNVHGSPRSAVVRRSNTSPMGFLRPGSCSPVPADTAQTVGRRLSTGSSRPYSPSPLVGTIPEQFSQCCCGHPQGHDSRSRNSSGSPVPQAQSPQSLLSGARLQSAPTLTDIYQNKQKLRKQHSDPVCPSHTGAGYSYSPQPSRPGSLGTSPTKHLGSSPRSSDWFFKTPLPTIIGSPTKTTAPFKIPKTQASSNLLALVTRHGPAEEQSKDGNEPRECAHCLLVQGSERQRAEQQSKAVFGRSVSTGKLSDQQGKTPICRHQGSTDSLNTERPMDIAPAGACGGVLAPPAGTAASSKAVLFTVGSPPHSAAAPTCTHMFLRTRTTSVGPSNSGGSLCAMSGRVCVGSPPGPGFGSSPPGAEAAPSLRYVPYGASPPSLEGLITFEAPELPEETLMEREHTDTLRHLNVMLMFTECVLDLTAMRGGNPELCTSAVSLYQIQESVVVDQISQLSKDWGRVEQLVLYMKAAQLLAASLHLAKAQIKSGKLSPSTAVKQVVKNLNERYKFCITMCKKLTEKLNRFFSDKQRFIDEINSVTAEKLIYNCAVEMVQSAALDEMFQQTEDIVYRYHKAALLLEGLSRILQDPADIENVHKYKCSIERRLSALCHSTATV

| Structure (SMILES) | read-out | technique | concentration | remaining binding |
| --- | --- | --- | --- | --- |
| COc1ncc2cc3ccccc3nc2c1C#N | cell-free assay | competition with immobilised ligand | 5 µM | 100% |
| FC(F)(F)Oc1cccc(-c2cnc3ccc(-c4ccncc4)nn23)c1 | binding | competition with immobilised ligand | 5 µM | 78% |
| CCS(=O)(=O)c1cc2cc(C[C@](O)(CC(C)(C)c3ccc(F)cc3C(N)=O)C(F)(F)F)[nH]c2cn1 | cell-free assay | competition with immobilised ligand | 1 µM | 100% |
| CC1CCCN1c1nccc(-c2cnn3ncccc23)n1 (stereo not shown) | binding | – | 1 µM | 74% |
| c1cncc(-c2cccc(Nc3nccc(NC4CCCCC4)n3)c2)c1 | binding | competition with immobilised ligand | 10 µM | 80% |
| CSc1cccnc1N1CCN(Cc2nc3ccccc3[nH]2)CC1 | cell-free assay | competition with immobilised ligand | 1 µM | 94% |
| CN(C)c1nccc(-c2cnn3ncccc23)n1 | binding | – | 1 µM | 100% |
| Cc1cnc(Nc2ccc(C(=O)N3CCC(N4CCCC4)CC3)cc2)nc1-c1cc2ccccc2s1 | binding | competition with immobilised ligand | 1 µM | 12% |
| O=C(NCC1CCOCC1)c1n[nH]cc1NC(=O)c1c(F)cccc1F | binding | competition with immobilised ligand | 1 µM | 81% |
| N[C@@H]1CCN(c2nccc(-c3cnn4ncccc34)n2)C1 | binding | – | 1 µM | 100% |
| CCCOc1ccc([C@H]2[C@H](C(=O)O)[C@@H](c3ccc4c(c3)OCO4)CN2CC(=O)Nc2c(CC)cccc2CC)cc1 | cell-free assay | competition with immobilised ligand | 1 µM | 55% |
| Nc1ncc2c(n1)-c1c([nH]c3ccc(C#CC4CC4)cc13)CCCC2 | binding | competition with immobilised ligand | 1 µM | 100% |
| C[C@@H]1CN(c2ccc3ncc(-c4ccc5[nH]nc(C6CC6)c5c4)n3n2)C[C@H](C)O1 | binding | competition with immobilised ligand | 50 nM | 92% |
| O=C(c1ccc(Nc2ncc(Cl)c(-c3ccc(Cl)s3)n2)cc1)N1CCC(N2CCCC2)CC1 | binding | competition with immobilised ligand | 1 µM | 31% |
| C[C@@H]1CCN(c2nccc(-c3cnn4ncccc34)n2)C1 | binding | – | 1 µM | 69% |
| CNCc1ccccc1-c1csc([C@H](C)Nc2nc(C)nc3cc(OC)c(OC)cc23)c1 | cell-free assay | competition with immobilised ligand | 1 µM | 100% |
| CN(C)c1nccc(-c2cnc3ncccn23)n1 | binding | – | 1 µM | 74% |
| C=CC(=O)N1CCC(C(=O)NCC(=O)N2CCN(c3nc(-c4cnc(N)nc4C(F)F)nc(N4CCOCC4)n3)CC2)CC1 | binding | competition with immobilised ligand | 1 µM | 96% |
| COC(=O)Nc1nc2ccc(C(=O)c3ccccc3)cc2[nH]1 | cell-free assay | competition with immobilised ligand | 10 µM | 30% |
| O=C(O)[C@H]1[C@H](Cn2nnc3ccccc3c2=O)CC[C@@H]1C(=O)c1ccc(OCCC2CCOCC2)cc1 | cell-free assay | competition with immobilised ligand | 1 µM | 100% |
| O=C(c1ccc(Nc2ncc(Cl)c(-c3cc4ccccc4s3)n2)cc1)N1CCC(N2CCCC2)CC1 | binding | competition with immobilised ligand | 1 µM | 35% |
| CS(=O)(=O)c1cc(C2(NC(=O)c3cncc4c3cnn4-c3ccc(F)cc3)CC2)ccn1 | cell-free assay | competition with immobilised ligand | 1 µM | 92% |
| F[C@@H]1CCN(c2nccc(-c3cnn4ncccc34)n2)C1 | binding | – | 1 µM | 100% |
| CCOC(=O)c1cc2cc(-c3cc(C(=O)NCc4ccc(C(=O)O)cc4)nn3C)ccc2[nH]1 | cell-free assay | competition with immobilised ligand | 0.1 µM | 78% |
| COc1cnc(Nc2cccc(S(N)(=O)=O)c2)nc1N1CCN(c2ccccc2)C(=O)C1 | binding | competition with immobilised ligand | 1 µM | 51% |
